# Measured values published in article PMC9999367 (RSC Advances, 2023).
# Assays:
# [1] = Stability of stock and working standard solutions at refrigerated conditions; type: physicochemical; conditions: for stability of stock solutions (1 mg mL^−1): refrigerator (8 °C), at least one month, DMSO/acetonitrile; for Recovery (%): 30 days at 8 °C
# Method in brief: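 Stocks were made at 1 mg mL−1: analyte dissolved in 1 mL DMSO, made up with acetonitrile. They were held refrigerated at 8 °C. Working solutions were diluted in acetonitrile to 5–500 ng mL−1, with internal standard at 200 ng mL−1.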
# [2] = Stability studies of DUV in human plasma samples; type: in vitro ADME
# Method in brief: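 Blank human plasma was spiked at 15, 150 and 400 ng mL−1 with internal standard at 200 ng mL−1. Exposures: ~48 h in the autosampler, ~6 h at room temperature, three −80 °C/room-temperature freeze–thaw cycles, or 60 days at −80 °C. Samples were precipitated with an equal volume of mobile phase, vortexed, spun, filtered and run by C18 UPLC-ESI-MRM. Mean of 3.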
# [3] = Pharmacokinetic study in rats after single oral dose of DUV; type: in vivo, Wistar rat
# Method in brief: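 Male Wistar rats (250 ± 30 g), acclimatised 7 days and fasted 12 h with free water, got one oral gavage dose of 25 mg kg−1 in 1% DMSO/saline. About 300 µL heparinised blood was drawn predose and at 0.25–12 h. Plasma was spun at 4500 rpm, 4 °C, 30 min, stored at −20 °C, then quantified by UPLC-ESI-MS/MS. Non-compartmental analysis, 5 rats.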
# [4] = male, Wistar, rat, plasma, po, 25 mg/kg
# [5] = rat plasma, single oral 25 mg kg^−1, mean of 5
smiles,measurement,setting,value
"Cc1cc(Nc2ncc(Cl)c(Nc3ccccc3S(=O)(=O)C(C)C)n2)c(OC(C)C)cc1C1CCNCC1 [CRB, Ceritinib]",stability of stock solutions (1 mg mL^−1),[1],stable
"C[C@H](Nc1ncnc2nc[nH]c12)c1cc2cccc(Cl)c2c(=O)n1-c1ccccc1 [DUV, 8-chloro-2-phenyl-3-[(1S)-1-(7H-purin-6-ylamino)ethyl]isoquinolin-1-one]",Recovery (%),"[1]; spiked conc. 5 ng mL^−1, mean of 3",96.94%
same,Recovery (%),"[1]; spiked conc. 15 ng mL^−1, mean of 3",103.24%
same,Recovery (%),"[1]; spiked conc. 150 ng mL^−1, mean of 3",101.02%
same,Recovery (%),"[1]; spiked conc. 400 ng mL^−1, mean of 3",96.27%
same,stability of stock and working standard solutions,[1]; 30 days at refrigerated conditions (8 °C),stable
same,stability of stock solutions (1 mg mL^−1),[1],stable
same,Recovery (%),"[2]; 60 days at −80 °C, spiked conc. 5 ng mL^−1, mean of 3",101.51%
same,Recovery (%),"[2]; 60 days at −80 °C, spiked conc. 15 ng mL^−1, mean of 3",99.84%
same,Recovery (%),"[2]; 60 days at −80 °C, spiked conc. 150 ng mL^−1, mean of 3",101.19%
same,Recovery (%),"[2]; 60 days at −80 °C, spiked conc. 400 ng mL^−1, mean of 3",99.87%
same,Recovery (%),"[2]; Autosampler (48 h), spiked conc. 5 ng mL^−1, mean of 3",100.12%
same,Recovery (%),"[2]; Autosampler (48 h), spiked conc. 15 ng mL^−1, mean of 3",95.89%
same,Recovery (%),"[2]; Autosampler (48 h), spiked conc. 150 ng mL^−1, mean of 3",98.42%
same,Recovery (%),"[2]; Autosampler (48 h), spiked conc. 400 ng mL^−1, mean of 3",103.28%
same,Recovery (%),"[2]; Bench top (6 h), room temperature, spiked conc. 5 ng mL^−1, mean of 3",99.52%
same,Recovery (%),"[2]; Bench top (6 h), room temperature, spiked conc. 15 ng mL^−1, mean of 3",100.21%
same,Recovery (%),"[2]; Bench top (6 h), room temperature, spiked conc. 150 ng mL^−1, mean of 3",101.43%
same,Recovery (%),"[2]; Bench top (6 h), room temperature, spiked conc. 400 ng mL^−1, mean of 3",99.26%
same,time stable under autosampler storage settings,[2]; autosampler storage settings,≥ 48 h
same,recovery,"[2]; human, human plasma (spiked QC samples)",95.9 to 103%
same,time stable in plasma samples on the bench,"[2]; room temperature, bench",at least 6 hours
same,stability during freeze–thaw cycles,[2]; three freeze–thaw cycles,stable
same,stability at long-term storage,[2]; −80 °C for 60 days,stable
same,Cmax,[3]; [4],3800 ng/mL
same,MRT,[3]; [4],1.04 h
same,Tmax,[3]; [4],1.83 h
same,half-life,[3]; [4],0.72 h
same,k el,[3]; [4],0.000269 s⁻¹
same,Area under curve ration (AUC0–t/AUC0–∞),[3]; [5],95.69%
same,Clearance (CL),[3]; [5],14.2 mL/min/kg
same,Elimination half-life time (t1/2),[3]; [5],0.72 h⁻¹
same,Volume of distribution (Vd),[3]; [5],0.88 L/kg
